We go through five molecules from paper PMC3873039 (Anti-Cancer Agents in Medicinal Chemistry, 2013).

The subject of data set [1] is non-tumor cells (CD34+). As to the kind of experiment: Hoechst 33342 nuclear morphological analysis of apoptosis. The format is cell-based. Particulars: 24 h, read-out: AP50 (50% induction of apoptosis), Hoechst 33342 staining (Hoe). The gist of the method: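 CD34+ cells treated 24 h across the IC25–IC50 range, then pelleted (400 g, 4 °C) and fixed in 4% paraformaldehyde/PBS. Cytospins were air-dried and stained with 10 μg/ml Hoechst 33342 for 10 min in the dark, then viewed by fluorescence microscopy. 200 cells were scored per sample as % apoptotic nuclei (shrinkage, blebbing, chromatin condensation, apoptotic bodies). AP50 = concentration giving 50% apoptosis.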

In data set [2] the test system is JURKAT. As to the kind of experiment: CellTiter-Glo luminescent cell viability assay. The format is cell-based, human. Particulars: 24 h, doses 0, 2, 10, 50, 250, 500 µM, p<0.05. The gist of the method: (§1)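 Cells grown in RPMI 1640 with 10% FBS, 1.5 mM L-glutamine and penicillin/streptomycin at 37 °C, 5% CO2. Seeded at 2.5 x 10³ cells/well and exposed 24 h to ethanol-dissolved test compound (0, 2, 10, 50, 250, 500 µM) with 0.1% ethanol vehicle. ATP luminescence normalized to vehicle (100%). IC50 taken from linear regression. Lowest significant dose set by one-way ANOVA/Tukey, p<0.05. Triplicates, three independent experiments.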
(ATP-based viability assays read luminescence as a measure of living cells.)

In data set [3] the test system is JURKAT. As to the kind of experiment: Cell cycle analysis, propidium iodide flow cytometry. It is filed as cell-based, human. The conditions noted are these: IC50 dose, 24 h, p<0.05. The gist of the method: (§2)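 Seeded at 0.5 x 10^6 cells per well in 12-well plates and treated 24 h at the IC50 concentration of each test compound from CellTiter-Glo. Cells were pelleted (400 g, 5 min), PBS-washed and fixed in 80% ethanol overnight at -20 °C. Staining used 50 µg/mL PI plus RNase overnight at 4 °C.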
Background: Flow cytometry measures light scatter and fluorescence of single cells or particles in a stream.

The subject of data set [4] is MOLT-3. The data set is described as above. The format is cell-based, human. The conditions noted are these: MOLT-3, IC50 dose, 24 h; for Percentage of cells in G0/G1 phase of cell cycle (significant accumulation): vehicle control G0/G1 = 64.5%. The gist of the method:
as §2

Data set [5] has as its system THP-1. Nature of the data set: CellTiter-Glo luminescent cell viability assay. It is filed as cell-based, human. The conditions noted are these: THP-1, 24 h, doses 0, 2, 10, 50, 250, 500 µM, p<0.05. The gist of the method:
as §1

In data set [6] the test system is MOLT-3. Nature of the data set: NucView caspase 3 activity assay by flow cytometry. It is filed as cell-based, human. Particulars: for EC50: Homo sapiens, MOLT-3, 24 h, read-out: AP50 (50% induction of apoptosis), Caspase 3 activity assay (C3); for The lowest dose of polyphenols at which there was a significant induction of apoptosis compared to the vehicle control: MOLT-3, caspase 3 activity, 24 h, p<0.05. The gist of the method: (§3)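 Seeded at 0.5 x 10⁶ cells/well and treated 24 h, with series of 0–50 or 0–250 µM depending on compound. Normalized to vehicle (0% apoptosis). Mean ± STD, three independent experiments in triplicate. One-way ANOVA/Tukey, p<0.05. AP50 = concentration giving 50% apoptotic cells.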

Data set [7] deals with non-tumor cord blood (CD34+) cells. As to the kind of experiment: CellTiter-Glo luminescent cell viability assay. The conditions noted are these: 24 h; for IC50: read-out: IC50 (50% inhibition of cellular proliferation), CD34+ non-tumour control cells, 24 h treatment; for The lowest dose of polyphenols at which there was a significant inhibition of cell proliferation compared to the vehicle control: CD34+ non-tumour control cells, doses 0, 2, 10, 50, 250, 500 µM, p<0.05. The format is cell-based. The gist of the method:
as §1

The subject of data set [8] is CCRF-CEM. As to the kind of experiment: CellTiter-Glo luminescent cell viability assay. The format is cell-based, human. The conditions noted are these: 24 h, doses 0, 2, 10, 50, 250, 500 µM, p<0.05. The gist of the method: as §1
For data set [9], the system named is HL60. As to the kind of experiment: CellTiter-Glo luminescent cell viability assay. The format is cell-based, human. The conditions noted are these: HL60, 24 h, doses 0, 2, 10, 50, 250, 500 µM, p<0.05. The gist of the method:
as §1

The test system of data set [10] is HL60. As to the kind of experiment: Cell cycle analysis, propidium iodide flow cytometry. It is filed as cell-based, human. Particulars: HL60, IC50 dose, 24 h; for Percentage of cells in S phase of cell cycle (significant accumulation): vehicle control S = 33.6%; for Percentage of cells in G0/G1 phase of cell cycle (significant accumulation): vehicle control G0/G1 = 56.8%. The gist of the method: as §2

The subject of data set [11] is U937. As to the kind of experiment: NucView caspase 3 activity assay by flow cytometry. The format is cell-based, human. The conditions noted are these: for EC50: Homo sapiens, U-937, 24 h, read-out: AP50 (50% induction of apoptosis), Caspase 3 activity assay (C3); for The lowest dose of polyphenols at which there was a significant induction of apoptosis compared to the vehicle control: U937, caspase 3 activity, 24 h, p<0.05. The gist of the method: as §3

The test system of data set [12] is CCRF-CEM. Nature of the data set: Hoechst 33342 nuclear morphological analysis of apoptosis. It is filed as cell-based. Particulars: Homo sapiens, 24 h, read-out: AP50 (50% induction of apoptosis), Hoechst 33342 staining (Hoe). The gist of the method:
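Seeded at 0.5 x 10⁶ cells/well in 12-well plates and treated 24 h. Cells were pelleted (400 g, 5 min, 4 °C), washed in PBS, fixed in 4% paraformaldehyde, cytospun, air-dried, then stained with 10 μg/ml Hoechst 33342 for 10 min in the dark. Fluorescence microscopy: 200 cells counted, scored by condensed/intense nuclei, shrinkage, blebbing and apoptotic bodies. % apoptotic nuclei calculated. AP50 = concentration giving 50% apoptotic cells.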

Data set [13] has as its system all leukemia cell lines. Nature of the data set: CellTiter-Glo assay, summary over the leukemia panel. It is filed as cell-based, human. The conditions noted are these: for IC50: Homo sapiens, 24 h, read-out: IC50 values (range over leukemia cell lines). The gist of the method:
(§4)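 Cells plated at 2.5 x 10^3 per well in complete RPMI 1640 (10% FBS, 37 °C, 5% CO2). Test compounds dissolved in ethanol and dosed at 2–500 µM for 24 h; vehicle control was 0.1% (v/v) ethanol. Viability was read as ATP luminescence, normalised to vehicle (100%). IC50 was taken from linear regression of each curve. Triplicates, three independent experiments.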

The subject of data set [14] is myeloid cell lines. As to the kind of experiment: CellTiter-Glo assay, summary over myeloid lines. Particulars: Homo sapiens, 24 h, read-out: IC50 (range in myeloid cell lines). The format is cell-based. The gist of the method: as §4
Data set [15] relates to leukemia cell lines. Nature of the data set: Cell cycle analysis, summary over the leukemia panel. The format is cell-based, human. Particulars: IC50 dose, 24 h, 8 leukemia cell lines. The gist of the method: as §2
For data set [16], the system named is lymphoid cell lines. Nature of the data set: CellTiter-Glo assay, summary over lymphoid lines. It is filed as cell-based. The conditions noted are these: Homo sapiens, 24 h, read-out: IC50 (range in lymphoid cell lines). The gist of the method: as §4
In data set [17] the test system is all leukemia cell lines. Nature of the data set: Apoptosis. It is filed as cell-based, human. Particulars: for EC50: Homo sapiens, 24 h, read-out: AP50 values (range over leukemia cell lines).
For data set [18] the following is noted: cited from earlier work.

With `O=C1c2cccc(O)c2C(=O)c2c(O)cc(CO)cc21` [Aloe - Emodin, Aloe-emodin], the EC50 in data set [1] was over 500 µM; in [6], 50 µM; in data set [11], 50 µM; in data set [12], 150 µM. Moreover, the “The lowest dose of polyphenols at which there was a significant inhibition of cell proliferation compared to the vehicle control” value is 50 µM in data set [2]; 250 µM in [5]; 500 µM in [7]; 50 µM in data set [8]; 50 µM in [9]. Also, the “Phase of cell cycle accumulation” value in data set [3] is “S-phase”. The “Percentage of cells in G0/G1 phase of cell cycle (significant accumulation)” value in [4] is “G0/G1 = 68%”. The “The lowest dose of polyphenols at which there was a significant induction of apoptosis compared to the vehicle control” value in data set [6] and in data set [11] was 50 µM throughout. In addition, the IC50 was over 500 µM in data set [7] and 180 to 450 µM in data set [13]. Also, the “Percentage of cells in S phase of cell cycle (significant accumulation)” value in data set [10] was “S =35%”.
`O=c1cc(-c2ccccc2)oc2cc(O)cc(O)c12` [Chrysin]: the EC50 was over 500 µM in data set [1], 140 µM in data set [6], 150 µM in data set [11] and 40 µM in data set [12]. The “The lowest dose of polyphenols at which there was a significant inhibition of cell proliferation compared to the vehicle control” value in data set [2] amounted to 50 µM; in data set [5], 250 µM; in [7], 500 µM; in data set [8] it was 50 µM; in data set [9], 50 µM. Moreover, the “Phase of cell cycle accumulation” value in data set [3] is reported as “G0/G1 phase”. In data set [4], the “Percentage of cells in G0/G1 phase of cell cycle (significant accumulation)” value is reported as “G0/G1 =69.3%”. Besides, the “The lowest dose of polyphenols at which there was a significant induction of apoptosis compared to the vehicle control” value in data set [6] and in [11] was 50 µM throughout. Besides, the IC50 is 335 to 500 µM in data set [14], over 500 µM in data set [7] and 128 to 217 µM in [16]. Further, the “Phase of cell cycle accumulation over the leukemia cell lines” value in [15] is given as “G0/G1 phase in 7 out of the 8 leukemia cell lines”. Further, the “Percentage of cells in S phase of cell cycle (significant accumulation)” value in [10] is “S =45.5%”.
For `Cc1cc(O)c2c(c1)C(=O)c1cc(O)cc(O)c1C2=O` [Emodin], the EC50 in data set [1] was over 500 µM; in data set [6], 5 µM; in data set [17] it was 2 to 27 µM; in data set [11], 4 µM; in [12], over 500 µM. Moreover, the “The lowest dose of polyphenols at which there was a significant inhibition of cell proliferation compared to the vehicle control” value in data set [2] came out at 2 µM; in [5] it was 2 µM; in data set [7], 50 µM; in data set [8] it was 2 µM; in data set [9] it was 2 µM. Besides, in data set [3], the “Phase of cell cycle accumulation” value is recorded as “G0/G1 phase”. Moreover, the “Percentage of cells in G0/G1 phase of cell cycle (significant accumulation)” value in data set [4] was “G0/G1 =70%”; in data set [10], “G0/G1 =67.7%”. Also, the “The lowest dose of polyphenols at which there was a significant induction of apoptosis compared to the vehicle control” value in data set [6] and in [11] was 2 µM throughout. The “Number of leukemia cell lines in which 50% apoptosis was induced” value in data set [17] (Jurkat, MOLT3, HL-60, THP-1 and U937) is on record as 5 of the 8. The IC50 in [7] is about 150 µM; in data set [13], 5 to 22 µM. The “Phase of cell cycle accumulation over the leukemia cell lines” value in data set [15] is listed as “G0/G1 phase in all leukemia cell lines”.
In the case of `O=c1c(O)c(-c2ccc(O)c(O)c2)oc2cc(O)cc(O)c12` [Quercetin], the EC50 in data set [1] was over 500 µM; in data set [6] it was 50 µM; in data set [17], 19 to 50 µM; in [11], 50 µM; in data set [12], 50 µM. The “The lowest dose of polyphenols at which there was a significant inhibition of cell proliferation compared to the vehicle control” value in data set [2] came out at 2 µM; in [5] it was 2 µM; in data set [7], 250 µM; in [8], 2 µM; in data set [9], 2 µM. Besides, in data set [3], the “Phase of cell cycle accumulation” value is reported as “S-phase”. In data set [4] (vehicle control G2/M = 7.5%), the “Percentage of cells in G2/M phase of cell cycle (significant accumulation)” value is recorded as “G2/M =19%”. The “The lowest dose of polyphenols at which there was a significant induction of apoptosis compared to the vehicle control” value in data set [6] turned out to be 10 µM; in [11], 2 µM. Moreover, the IC50 in data set [14] was 33 to 155 µM; in [7], over 500 µM; in data set [16], 8 to 20 µM; in data set [13], 8 to 33 µM. Besides, the “Percentage of cells in G0/G1 phase of cell cycle (significant accumulation)” value in [10] is on record as “G0/G1 =66.2%”. The plasma concentration in [18] (50-100 mg dose) is 750 to 1500 nM. The plasma half-life in [18] is 11 to 28 h. In addition, in [13] (times more potent than apigenin and chrysin), the “Potency relative to apigenin and chrysin” value is recorded as 5-10 times.
`O=C(O)c1cc(O)c2c(c1)C(=O)c1cccc(O)c1C2=O` [Rhein]: the EC50 was over 500 µM in data set [1], 200 µM in data set [6], 60 µM in [11] and 250 µM in data set [12]. In addition, the “The lowest dose of polyphenols at which there was a significant inhibition of cell proliferation compared to the vehicle control” value in [2] was found to be 50 µM; in data set [5], 50 µM; in [7], 250 µM; in [8] it was 50 µM; in data set [9], 50 µM. In addition, in data set [3], the “Phase of cell cycle accumulation” value was “S-phase”. The results for the “Percentage of cells in G0/G1 phase of cell cycle (significant accumulation)” value in data set [4] and in [10] were “G0/G1=72%” and “G0/G1=65%”, respectively. For the same molecule, the “The lowest dose of polyphenols at which there was a significant induction of apoptosis compared to the vehicle control” value in data set [6] and in data set [11] was 50 µM in each case. Moreover, the IC50 in data set [7] turned out to be 380 µM.
